Paper PMC2896288 (Journal of molecular biology, 2010)

How the values were obtained:
[1] = target: human Mcl-1 (residues 172-327) (Homo sapiens, UniProt Q07820); assay: Fluorescence polarization competition binding assay, Mcl-1; conditions: FP competition binding assay
Procedure, shortened: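 c-myc-tagged human Mcl-1 (172-327) from E. coli BL21(DE3), TEV-cleaved from MBP, at 50 nM. Serially diluted unlabelled 23-residue peptides are premixed with Mcl-1 first. FITC-Bim-BH3 (10 nM) is then added and mixed overnight at 37 °C, returned to room temperature and anisotropy read. Buffer: phosphate, pH 7.8. Ki from complete competitive binding model fitting five parameters, Bim Kd fixed 1 nM; unlabelled Bim-BH3 reference; ≥2 experiments, SD.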

[2] = target: human Bcl-xL (residues 1-209) (Homo sapiens, UniProt Q07817); assay: Fluorescence polarization competition binding assay, Bcl-xL; conditions: FP competition binding assay
[3] = target: human Bcl-xL (residues 1-209), c-myc tagged (human) (UniProt Q07817); assay: fluorescence polarisation
[4] = target: human Mcl-1 (residues 172-327), c-myc tagged (human) (UniProt Q07820); assay: fluorescence polarisation
Mcl-1 = Mcl-1 (Homo sapiens, UniProt Q07820); assay: Yeast surface display binding, soluble Mcl-1; conditions: yeast cells displaying the peptide titrated with soluble Mcl-1
Procedure, shortened: (§1)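 EBY100 yeast displaying the BH3 peptide as Aga2p fusion with C-terminal FLAG tag, incubated with c-myc-tagged pro-survival protein. Expression is read by anti-FLAG/FITC and binding by anti-c-myc/PE. Cells are gated by forward scatter on a FACScan flow cytometer, typically 10,000 events analysed.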

Bcl-xL = Bcl-xL (Homo sapiens, UniProt Q07817); assay: Yeast surface display binding, soluble Bcl-xL; conditions: yeast cells displaying the peptide titrated with soluble Bcl-xL
Procedure, shortened: as §1

[5] = target: T1, human Bcl-w (residues 1-164), c-myc tagged (human), Q92843; assay: SEC; conditions: remark: other sources report otherwise
T1 chain: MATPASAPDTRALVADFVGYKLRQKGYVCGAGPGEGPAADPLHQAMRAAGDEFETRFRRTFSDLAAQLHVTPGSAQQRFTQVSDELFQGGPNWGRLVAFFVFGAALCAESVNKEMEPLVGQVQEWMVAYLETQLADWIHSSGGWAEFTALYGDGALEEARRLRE

Sequence of human Mcl-1 (residues 172-327), c-myc tagged (human) (Q07820 172-327): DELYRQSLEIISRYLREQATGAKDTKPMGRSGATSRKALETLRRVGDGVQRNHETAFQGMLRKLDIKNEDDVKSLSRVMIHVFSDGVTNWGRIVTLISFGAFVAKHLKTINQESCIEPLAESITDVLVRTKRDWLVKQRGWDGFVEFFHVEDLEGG
Sequence of Mcl-1 (Q07820 172-327): as above
Sequence of human Mcl-1 (residues 172-327) (Q07820 172-327): as above
Sequence of human Bcl-xL (residues 1-209), c-myc tagged (human) (Q07817 1-209): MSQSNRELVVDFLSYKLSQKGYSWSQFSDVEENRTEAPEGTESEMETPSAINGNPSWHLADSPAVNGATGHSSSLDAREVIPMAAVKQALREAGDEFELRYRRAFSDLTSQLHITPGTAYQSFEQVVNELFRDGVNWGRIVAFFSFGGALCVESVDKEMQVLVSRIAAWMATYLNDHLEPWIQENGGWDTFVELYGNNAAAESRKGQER
Sequence of human Bcl-xL (residues 1-209) (Q07817 1-209): as above
Sequence of Bcl-xL (Q07817 1-209): as above

CC[C@H](C)[C@H](NC(=O)[C@H](CCCNC(=N)N)NC(=O)[C@H](CCCNC(=N)N)NC(=O)[C@H](CC(C)C)NC(=O)[C@H](CCC(=O)O)NC(=O)[C@H](CCC(N)=O)NC(=O)[C@H](C)NC(=O)[C@@H](NC(=O)[C@H](Cc1c[nH]c2ccccc12)NC(=O)[C@@H](NC(=O)[C@H](CCC(=O)O)NC(=O)[C@@H]1CCCN1C(=O)[C@H](CCCNC(=N)N)NC(C)=O)[C@@H](C)CC)[C@@H](C)CC)C(=O)NCC(=O)N[C@@H](CC(=O)O)C(=O)N[C@@H](CCC(=O)O)C(=O)N[C@H](C(=O)N[C@@H](CC(N)=O)C(=O)N[C@@H](C)C(=O)N[C@@H](Cc1ccc(O)cc1)C(=O)N[C@@H](Cc1ccc(O)cc1)C(=O)N[C@@H](C)C(=O)N[C@@H](CCCNC(=N)N)C(N)=O)C(C)C [Phe4aVal mutation in Bim-BH3]
increase of affinity for Mcl-1 relative to Bim-BH3 [1]: more than 10 fold
reduction of affinity for Bcl-xL relative to Bim-BH3 [2]: ~30 fold

Bim-BH3 with a Phe4aVal mutation (synthetic peptide)
Ki [3]: 30 nM
Ki [4]: < 0.1 nM

Bim-BH3: peptide derived from the BH3 region of human Bim; N-acetylated, C-amidated 23-mer in solution assays
dissociation constant, yeast-displayed peptide, Mcl-1 (Mcl-1): low nanomolar range
dissociation constant, yeast-displayed peptide, Bcl-xL (Bcl-xL): low nanomolar range

unlabeled Bim-BH3 peptide (23-residue synthetic peptide)
Ki [4]: 2 nM

B1: human Bcl-w (residues 1-164), c-myc tagged, Q92843 1-164 (domain or fragment)
chain: MATPASAPDTRALVADFVGYKLRQKGYVCGAGPGEGPAADPLHQAMRAAGDEFETRFRRTFSDLAAQLHVTPGSAQQRFTQVSDELFQGGPNWGRLVAFFVFGAALCAESVNKEMEPLVGQVQEWMVAYLETQLADWIHSSGGWAEFTALYGDGALEEARRLRE
oligomeric fraction [5]: 58%
